Source: the RNAGym collection of RNA variant scans (doi:10.1126/science.aae0568)
Variants at the floor of the assay were thinned out.

B1: tRNA (parent)
chain: GUUCCGUUGGCGUAAUGGUAACGCGUCUCCCUCCUAAGGAGAAGACUGCGGGUUCGAGUCCCGUACGGAACG

Variants of: B1
Assay: yeast fitness relative to wild type (ratio to wild type); higher = fitter; tRNA-Arg(CCU), competitive growth, 37 C, YPD
Summary of the method: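 Variants of the tRNA-Arg(CCU) gene were chemically synthesised with a 3% per-site mutation rate across 69 sites and placed at the native genomic locus in Saccharomyces cerevisiae. Six parallel replicates of the pooled strains were competed in YPD at 37°C for 24 hours, and gene amplicons from the start and end populations were read by 100-nucleotide paired-end sequencing. Darwinian fitness relative to wild type was derived from changes in genotype frequencies. Genotypes required ≥ 100 starting reads, and estimates < 0.5 were set to 0.5.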

Variant	yeast fitness
GUUCCGUCGGCGUAAUGGUAACGCGUCUCCCUCCUAAGGAGAAGACUGCGGGUUCGAGUCCCGUACGUCACG [U8C G68U A69C]	≤ 0.5
GUUCCGUCGGCGUAAUGGUAACGCGUCUCCCUCCUAAGGAGAAAACUGCGGGCUAGAGUCCCGUACGGAUCG [U8C G44A U53C C55A A70U]	≤ 0.5
GUUCCGUCGGCGUAAUGGUAACGCCUCUCCCUCCUAAAGAGAAGACUGCGGGUUCGAAUUCCGUACGGAACG [U8C G25C G38A G58A C60U]	≤ 0.5
GUUCCGUCGGCGUAAUGGUAACGCGUCUCCCUCCUAAGGAGAAGACUGCGGCUUCGAGUCCCGUACGGAACG [U8C G52C]	0.639
GUUCCGUCGGCGUAAUGGUAACGCCUCUCCCUACUAAGGAGAAGACUGCGGGUUCGAGUCUCGUACGGAACG [U8C G25C C33A C61U]	≤ 0.5
GUUCCGUCGGCGCAAUGGUAACGCGUAUCCCUCCUAAGGAGAAGACUGCGGGUUCGAGUCCCGUACGGAACG [U8C U13C C27A]	0.574
GUUCCGUCGGCGUAAUGGUAACGCGUCUCCCUCCUAAGCAGAAGACCGCGGGUUCGAGCCCCGUACGGAACG [U8C G39C U47C U59C]	≤ 0.5
GUUCCGUCGGCGUAAUGGUAACGCGUCUCCCUCCUAAGGAGAAGACUGCGGAUUCGAGUCCCGUACAGAACG [U8C G52A G67A]	≤ 0.5
GUUCCGUCGGCGAAAUGGUAACGCGUCUCCCUCCUAAGGAGAAGACUGCGGGUUCGAGUCCCGUACUGAACG [U8C U13A G67U]	0.626
GUUCCGUCGGCGAAAUGGUAACGUGUCUGCCUACUAAGGAGAAGACAGCGGGUUUGAGUCCCGUCCGGAACG [U8C U13A C24U C29G C33A U47A C55U A65C]	0.787
GUUCCGUCGGCGCCAUGGUAACGCGUCUCUCUCCUAAGGAGGAGACUGCCGGUUUGAGUCCCGUACGGAACG [U8C U13C A14C C30U A42G G50C C55U]	0.671
GUUCCGUCGGCGUAAUGGUAACGCGUCUCCCUCCUAAGGAGAAGACUGCAGGUUCGAGUCCCGUAAGGAACG [U8C G50A C66A]	≤ 0.5
GUUCCGUCGGCGUAAUGGUAACGCGUCUCCCUCCUAACGAGAAGACUGCGGGUUCGAGUCCCGUACGGAACG [U8C G38C]	0.799
GUUCCGUCGGCGUAAUGGUAACGCGUCUCCCUCCUAAAGAGAAGACUGCGGGUUCGAGUCCCGUACGGAACG [U8C G38A]	0.885
GUUCCGUCGGCGUAAUGGUAACGCGUCUCCCUCCUAAGGAGAAGACUGCGGGUUCGAAUCCCGUACGGAACG [U8C G58A]	1.02
GUUCCGUCGGCGUAAUGGUAACGCGUCUCCCUCCUAAGGAGAAGACUGCGGGUUCGACUCCCGUACGGAACG [U8C G58C]	0.919
GUUCCGUCGGCGUAAUGGUAACGCGUCUCCCUCCUAAGGAGAAGACUGCAGGUUCGAGUCCCGUCCGGAACG [U8C G50A A65C]	0.603
GUUCCGUCGGCGAAAUGGUAACGCGUCUCCCUCCUAAGGAGAAGACUGCGGGUUCGAGUCCCGUACGGAACG [U8C U13A]	0.809
GUUCCGUCGGCGGAAUGGUAACGCGUCUCCCUCCUAAGGAGAAGACUGCGGGUUCGAGUCCCGUACGGAACG [U8C U13G]	0.841

Variant	yeast fitness
GUUCCGUCGGCGUAAUGGUAACGCGUCUCCCUCCUAAGGAGAACACUACGAGUUCGAGUCCCGUACGGAACG [U8C G44C G48A G51A]	0.674
GUUCCGUCGGCGUAAUGGUAACGCGUCUCCCUCCUAAGGAGAAGACUGCGGGUUCUAGUCCCGUACGGAACG [U8C G56U]	0.755
GUUCCGUCGGCGUAAUGGUAACGCGUCUCCCUCCUAAGGAGAAGACUGCGGGUUCAAGUCCCGUACGGAACG [U8C G56A]	1.06
GUUCCGUCGGCGUAAUGGUAACGCCUCUCCCUCCUAAGGAGAAGACUGAGGGUUCGAGUCCCGUACGGAACG [U8C G25C C49A]	0.515
GUUCCGUCGGCGUAAUGGUAACGCGUCUCCCUCCUAAGGAAAAGACUGCGGGUUCGAGUCCCGUACGGAACG [U8C G41A]	0.92
GUUCCGUCGGCGAAAUGGUAACGCGUCUCCCUCCUAAGGAGAAGACUGCGAGUUCGAGUCCCGUACGGAACG [U8C U13A G51A]	0.53
GUUCCGUCGGCGUAAUGGUAACGCGUCUCCCUCCUAAGGAGAAGACUCCGGGUUCGAGUCCCGUACGGAACG [U8C G48C]	0.843
GUUCCGUCGGCGUAAUGGUAACGCGUCUCCCUCCUAAGGAGAACAAUGCGGGUUCGAGUCCCGUACGGAACG [U8C G44C C46A]	0.769
GUUCCGUCGGCGUAAUGGUAACGCGUCUCCCUCCUAAGGAGAAGACUGCCGGUUAGAGUACCGUACGGAACG [U8C G50C C55A C60A]	≤ 0.5
GUUCCGUCGGCGUAAUGGUAACGCGUCUCCCUCCUAAGGAGAAGACUGCGGGUUCAAGUCCCGUACGGCACG [U8C G56A A69C]	0.836
GUUCCGUCGGCGUAAUGGUAACGCGUCUCCCUCCUAAGAAGAAGACUGCGGGUUCGAGUCCCGUACGGAACG [U8C G39A]	0.874
GUUCCGUCGGCGUAAUGGUAACGCGUCUCCCUCCUAAGCAGAAGACUGCGGGUUCGAGUCCCGUACGGAACG [U8C G39C]	0.67
GUUCCGUCGGCGUAAUGGUAACGCGUCUCCCUCCUAAGGAGAAAACUAAGGGUUCGAGACCCGUACGGAACG [U8C G44A G48A C49A U59A]	0.524
GUUCCGUCGGCGUAAUGGUAACGCGUCUCCCUCCUAAGGAGAAGACUGCGGGUUCGAGUCCCAUACGGAACG [U8C G63A]	0.864
GUUCCGUCGGCGUAAUGGUAACGCGUCUCCCUCCUAAGGAGAAAACUGCGGGCUCGAGUCCCGUACGGAUCG [U8C G44A U53C A70U]	≤ 0.5
GUUCCGUCGGCGUAAUGGUAACGCGUCUCCCUCCUAAGGAGAACACUGCGGGUUCGAGUCCCGUACGGAACG [U8C G44C]	0.911
GUUCCGUCGGCGUAAUGGUAACGCGUCUCCCUCCUAAGGAGAAGACUGCGGGUUCGAGUCCCGUACGUAACG [U8C G68U]	0.857
GUUCCGUCGGCGUAAUGGUAACGCGUCUCCCUCCUAAGGAGAAGACUGCGGGUUCGAGUCCCGUACGCAACG [U8C G68C]	0.958
GUUCCGUCGGCGUAAUGGUAACGCGUCUCCCUCCUAAGGAGAAGACUGCGGGUUCGAGUCCCGUACUGAACG [U8C G67U]	0.862
